Source: article PMC6605684 (The Journal of General Physiology, 2019)
“And” between values parts separate entries of the source, which are not always exact repeats. Identical values can stand only once. “Also recorded” adds a separate entry of the source.

Tests used:
Experiment in all cases: Inside-out patch-clamp of CFTR currents in transfected CHO cells
[1] = target: R347C-CFTR (Homo sapiens, UniProt P13569, R347C); format: cell-based
Outline: (§1)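 Channels in ATP exposed to test compound at pH 7.4; percent change of mean current scored. Perfusate then switched to pH 5.5, with or without prior compound exposure at pH 7.4. Fold increase taken as peak current at pH 5.5 divided by mean current at pH 7.4.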

[2] = target: F304Y-mCFTR (Mus musculus, UniProt P26361, F304Y); format: cell-based
Chain of F304Y-mCFTR (P26361 whole entry F304Y): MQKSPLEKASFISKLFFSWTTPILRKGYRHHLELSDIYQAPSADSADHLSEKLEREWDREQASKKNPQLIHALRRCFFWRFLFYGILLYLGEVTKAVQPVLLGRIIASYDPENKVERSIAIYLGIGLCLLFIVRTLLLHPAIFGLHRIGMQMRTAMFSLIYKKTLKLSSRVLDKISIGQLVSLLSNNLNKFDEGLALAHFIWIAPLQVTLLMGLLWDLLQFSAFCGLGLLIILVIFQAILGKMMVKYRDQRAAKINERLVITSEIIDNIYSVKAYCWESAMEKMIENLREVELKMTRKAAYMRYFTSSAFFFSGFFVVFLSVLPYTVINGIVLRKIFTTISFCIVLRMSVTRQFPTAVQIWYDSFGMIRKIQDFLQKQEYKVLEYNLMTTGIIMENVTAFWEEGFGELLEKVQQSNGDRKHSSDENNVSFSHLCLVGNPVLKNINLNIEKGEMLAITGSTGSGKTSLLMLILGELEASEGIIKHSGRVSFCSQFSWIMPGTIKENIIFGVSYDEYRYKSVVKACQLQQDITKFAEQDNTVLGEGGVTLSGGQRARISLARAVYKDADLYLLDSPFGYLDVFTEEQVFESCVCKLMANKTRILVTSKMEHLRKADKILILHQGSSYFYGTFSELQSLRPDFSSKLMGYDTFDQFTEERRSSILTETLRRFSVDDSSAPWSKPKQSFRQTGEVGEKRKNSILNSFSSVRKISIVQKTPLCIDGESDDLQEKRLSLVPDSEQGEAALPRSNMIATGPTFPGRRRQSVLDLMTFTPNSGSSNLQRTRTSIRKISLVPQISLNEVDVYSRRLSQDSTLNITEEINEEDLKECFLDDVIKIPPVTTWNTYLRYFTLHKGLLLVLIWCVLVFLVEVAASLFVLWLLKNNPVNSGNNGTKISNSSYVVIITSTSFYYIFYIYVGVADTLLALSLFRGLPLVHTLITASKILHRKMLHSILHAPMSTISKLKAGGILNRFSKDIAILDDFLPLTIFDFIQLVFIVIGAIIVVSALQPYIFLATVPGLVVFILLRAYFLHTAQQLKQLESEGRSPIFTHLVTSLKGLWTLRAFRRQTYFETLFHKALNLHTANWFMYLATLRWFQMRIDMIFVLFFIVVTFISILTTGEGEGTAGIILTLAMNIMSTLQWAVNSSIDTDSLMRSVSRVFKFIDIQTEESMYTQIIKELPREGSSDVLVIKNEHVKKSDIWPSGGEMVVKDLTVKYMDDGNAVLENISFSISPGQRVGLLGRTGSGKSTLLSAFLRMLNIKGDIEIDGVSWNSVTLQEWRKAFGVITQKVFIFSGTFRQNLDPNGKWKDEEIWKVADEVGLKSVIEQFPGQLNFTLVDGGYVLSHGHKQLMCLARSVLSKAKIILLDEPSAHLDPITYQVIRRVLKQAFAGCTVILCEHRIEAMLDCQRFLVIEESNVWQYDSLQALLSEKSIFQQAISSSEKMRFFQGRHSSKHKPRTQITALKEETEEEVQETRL
Outline: (§2)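 CFTR construct and GFP plasmid cotransfected into CHO cells, held at 27°C for 2–6 d. Inside-out patches at room temperature, −30 mV, NMDG-Cl solutions at pH 7.4. Channels preactivated with 25 IU PKA plus 2 mM MgATP, then test compound (max 40 µM) applied in 2 mM ATP. ATP-subtracted steady-state currents normalized to the 3 µM response in the same patch. Hill fit with base 0 and maximum 1; EC50 ± SD of fit; 3–7 patches per point.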

[3] = target: G551D-CFTR (Homo sapiens, UniProt P13569, G551D); format: cell-based
Outline: as §2

[4] = target: R347S-CFTR (ΔR-CFTR background) (Homo sapiens, UniProt P13569, R347S); format: cell-based; details: pH 7.4
Outline: as §1

[5] = target: Y304A-CFTR (Homo sapiens, UniProt P13569, Y304A); format: cell-based
Outline: (§3)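 Relaxation assay: PKA-preactivated channels in 2 mM ATP at −30 mV exposed to test compound through a fast three-barrel perfusion system (dead time ∼30 ms). Current decay after sudden removal of 3 µM compound fitted with a single exponential to give relaxation time constant τ.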

[6] = target: S263A-CFTR (Homo sapiens, UniProt P13569, S263A); format: cell-based
Outline: as §2

[7] = target: F931A-CFTR (Homo sapiens, UniProt P13569, F931A); format: cell-based
Outline: as §2

[8] = target: F312A-CFTR (Homo sapiens, UniProt P13569, F312A); format: cell-based; details: for ΔΔG: vs WT
[9] = target: D924E-CFTR (Homo sapiens, UniProt P13569, D924E); format: cell-based
Outline: as §2

[10] = target: Y304T-CFTR (Homo sapiens, UniProt P13569, Y304T); format: cell-based
Chain of Y304T-CFTR (P13569 whole entry Y304T): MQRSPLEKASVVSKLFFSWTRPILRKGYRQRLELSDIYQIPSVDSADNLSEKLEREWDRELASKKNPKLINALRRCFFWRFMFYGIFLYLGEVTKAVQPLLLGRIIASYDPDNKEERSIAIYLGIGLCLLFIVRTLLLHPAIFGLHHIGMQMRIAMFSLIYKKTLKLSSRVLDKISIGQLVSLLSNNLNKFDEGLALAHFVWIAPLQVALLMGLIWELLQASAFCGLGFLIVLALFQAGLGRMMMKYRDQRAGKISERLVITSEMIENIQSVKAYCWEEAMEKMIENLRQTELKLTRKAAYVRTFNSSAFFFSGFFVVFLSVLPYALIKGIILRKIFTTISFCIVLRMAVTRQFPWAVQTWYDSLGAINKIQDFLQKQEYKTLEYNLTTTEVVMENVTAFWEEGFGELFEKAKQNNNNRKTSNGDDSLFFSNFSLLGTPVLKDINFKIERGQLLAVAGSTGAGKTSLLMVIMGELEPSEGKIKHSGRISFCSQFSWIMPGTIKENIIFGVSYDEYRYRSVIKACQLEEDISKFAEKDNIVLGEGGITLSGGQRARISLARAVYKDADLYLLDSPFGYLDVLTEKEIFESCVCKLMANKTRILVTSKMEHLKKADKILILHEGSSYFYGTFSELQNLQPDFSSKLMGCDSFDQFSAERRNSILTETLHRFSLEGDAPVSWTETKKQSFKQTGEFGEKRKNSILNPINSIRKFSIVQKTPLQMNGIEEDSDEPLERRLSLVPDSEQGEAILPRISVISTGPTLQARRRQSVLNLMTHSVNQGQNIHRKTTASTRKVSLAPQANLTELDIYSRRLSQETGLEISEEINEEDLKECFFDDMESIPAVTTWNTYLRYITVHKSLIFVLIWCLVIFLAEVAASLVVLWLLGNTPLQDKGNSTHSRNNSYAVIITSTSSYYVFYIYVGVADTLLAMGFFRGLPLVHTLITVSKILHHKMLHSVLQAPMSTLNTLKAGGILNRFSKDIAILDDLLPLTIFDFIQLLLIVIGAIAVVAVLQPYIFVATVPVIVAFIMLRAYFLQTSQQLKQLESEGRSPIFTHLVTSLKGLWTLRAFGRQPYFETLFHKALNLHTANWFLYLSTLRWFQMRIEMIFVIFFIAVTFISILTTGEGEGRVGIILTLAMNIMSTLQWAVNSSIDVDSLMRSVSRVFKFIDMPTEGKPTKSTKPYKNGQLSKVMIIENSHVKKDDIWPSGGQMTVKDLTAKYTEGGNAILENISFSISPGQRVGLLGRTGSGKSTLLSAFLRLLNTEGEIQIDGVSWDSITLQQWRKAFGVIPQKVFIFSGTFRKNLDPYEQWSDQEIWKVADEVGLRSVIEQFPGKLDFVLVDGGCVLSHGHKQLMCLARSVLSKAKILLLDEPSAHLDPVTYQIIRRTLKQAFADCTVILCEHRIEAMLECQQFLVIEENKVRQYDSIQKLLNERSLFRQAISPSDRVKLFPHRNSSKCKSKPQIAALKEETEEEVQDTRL
Outline: as §3

[11] = target: F236A-CFTR (Homo sapiens, UniProt P13569, F236A); format: cell-based
Chain of F236A-CFTR (P13569 whole entry F236A): as the sequence (P13569 whole entry Y304T) above, with F236A, T304Y counted along it
Outline: as §2

[12] = target: D924N-CFTR (Homo sapiens, UniProt P13569, D924N); format: cell-based
Outline: as §2

[13] = target: S1141T/G551D-CFTR (Homo sapiens, UniProt P13569, G551D/S1141T); format: cell-based
Outline: as §2

[14] = target: S1149A-CFTR (Homo sapiens, UniProt P13569, S1149A); format: cell-based
Outline: as §2

[15] = target: Q237A-CFTR (Homo sapiens, UniProt P13569, Q237A); format: cell-based
Outline: as §2

[16] = target: S364A-CFTR (Homo sapiens, UniProt P13569, S364A); format: cell-based
Outline: as §2

[17] = target: S182A-CFTR (Homo sapiens, UniProt P13569, S182A); format: cell-based
Outline: as §2

[18] = target: WT-CFTR (Homo sapiens, UniProt P13569); format: cell-based
Outline: as §2

[19] = target: F229A-CFTR (Homo sapiens, UniProt P13569, F229A); format: cell-based
Outline: as §2

[20] = target: N1138F/G551D-CFTR (Homo sapiens, UniProt P13569, G551D/N1138F); format: cell-based
Outline: as §2

[21] = target: WT zCFTR (zWT) (Danio rerio, UniProt Q1LX78); format: cell-based, zebrafish; details: EC50 for GLPG1837, dose–response
Outline: as §2

[22] = target: WT-mCFTR (Mus musculus, UniProt P26361); format: cell-based; details: 2 mM ATP
Outline: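 Mouse CFTR expressed in CHO cells; inside-out patches. Phosphorylated channels opened by 2 mM ATP before the potentiator was applied (one potentiator at 200 nM). 5 µM CFTRinh-172 added at the end of each recording for baseline.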

[23] = target: K190A-CFTR (Homo sapiens, UniProt P13569, K190A); format: cell-based
Outline: as §2

[24] = CHO, read-out: Efficacy (% increase) of currents by GLPG1837

In the case of `CC1(C)Cc2c(sc(NC(=O)c3ccn[nH]3)c2C(N)=O)C(C)(C)O1` [GLPG1837, N-(3-carbamoyl-5,5,7,7-tetramethyl-5,7-dihydro-4H-thieno[2,3-c]pyran-2-yl)-lH-pyrazole-5-carboxamide], the “Effect of GLPG1837 on currents” value ([1]; pH 5.5) is reported as “effectively potentiates”, the “Percent of inhibition of currents by GLPG1837” value ([1]; pH 7.4) is reported as 16 ± 3% and the EC50 [2] is reported as 0.68 ± 0.18 µM. For the same molecule, the “Potentiation of currents by GLPG1837” value [2] was “restores the potentiating effects; also recorded: Potentiation”, the EC50 [3] was 2.19 ± 0.33 µM and the “Effect of GLPG1837 on currents” value [4] was “no effect”. It also gave an EC50 [5] of over 3 µM, an Emax [5, 24] of over 80% and a ΔΔG ([5]; GLPG1837, vs WT) of under -1.45 kcal/mol. For the same molecule, the “Relaxation time constant upon removal of GLPG1837” value ([5]; mean, n = 5) was 3.6 ± 1.0 s and < 5 s, the EC50 [6] was 0.27 ± 0.05 µM and the Emax [6, 24] was 148 ± 18%. It also gave a ΔΔG ([6]; GLPG1837, vs WT) of -0.022 kcal/mol, an EC50 [7] of 1.14 ± 0.26 µM and an Emax [7, 24] of 83 ± 12%. It also gave an Emax ([8]; CHO, read-out: Efficacy (% increase) of currents by GLPG1837, 30 µM ATP) of 105 ± 12%, an EC50 ([8]; EC50 for GLPG1837, 30 µM ATP (Po ∼0.35)) of 1.3 ± 0.26 µM and an EC50 ([8]; EC50 for GLPG1837, 2 mM ATP) of 0.4 ± 0.13 µM. The ΔΔG ([8]; GLPG1837, 30 µM ATP) was -0.954 kcal/mol, the ΔΔG ([8]; GLPG1837, 2 mM ATP) was -0.256 kcal/mol and the EC50 [9] was 0.71 ± 0.07 µM. The Emax [9, 24] was 194 ± 8%, the ΔΔG ([9]; GLPG1837, vs WT) was -0.595 kcal/mol and the EC50 [10] was over 3 µM. For the same molecule, the Emax [10, 24] was over 101%, the ΔΔG ([10]; GLPG1837, vs WT) was under -1.45 kcal/mol and the “Relaxation time constant upon removal of GLPG1837” value ([10]; mean, n = 5) was 4.7 ± 0.8 s and < 5 s. For the same molecule, the EC50 [11] was 0.34 ± 0.14 µM, the Emax [11, 24] was 81 ± 14% and the ΔΔG ([11]; GLPG1837, vs WT) was -0.16 kcal/mol. The EC50 [12] was 2.29 ± 0.78 µM, the ΔΔG ([12]; GLPG1837, vs WT) was -1.29 kcal/mol and the “Efficacy (% increase) of currents by GLPG1837” value ([12]; maximal percent increase) was 464 ± 73%. The EC50 [13] was 1.74 ± 0.31 µM, the ΔΔG ([13]; GLPG1837, vs G551D) was 0.136 kcal/mol and the EC50 [14] was 0.16 ± 0.03 µM. The Emax [14, 24] was 139 ± 36%, the ΔΔG ([14]; GLPG1837, vs WT) was 0.287 kcal/mol and the EC50 [15] was 0.92 ± 0.32 µM. For the same molecule, the Emax [15, 24] was 615%, the ΔΔG ([15]; GLPG1837, vs WT) was -0.748 kcal/mol and the EC50 [16] was 0.18 ± 0.01 µM. It also gave an Emax [16, 24] of 126 ± 5%, an EC50 [17] of 0.22 ± 0.04 µM and an Emax [17, 24] of 138 ± 23%. For the same molecule, the ΔΔG ([17]; GLPG1837, vs WT) was 0.098 kcal/mol, the EC50 [18] was 0.26 ± 0.04 µM and the “Hill coefficient of the GLPG1837 effect” value [18] was “≈ 1”. For the same molecule, the Emax [18, 24] was 115%, the “Saturating concentration of GLPG1837” value ([18]; continuous presence of ATP) was 3 µM and the EC50 [19] was 0.46 ± 0.07 µM. It also gave an Emax [19, 24] of 135 ± 26%, a ΔΔG ([19]; GLPG1837, vs WT) of -0.337 kcal/mol and an EC50 [20] of 0.16 ± 0.05 µM. The Emax [20, 24] was 666 ± 131%, the ΔΔG ([20]; GLPG1837, vs G551D) was 1.55 kcal/mol and the EC50 [21] was 3.9 ± 1.7 µM. For the same molecule, the “Potentiation of currents by GLPG1837” value [22] was “does not potentiate”, the EC50 [23] was 0.08 ± 0.01 µM and the Emax [23, 24] was 61 ± 12%. For the same molecule, the ΔΔG ([23]; GLPG1837, vs WT) was 0.698 kcal/mol.
